Measured values as given in ChEMBL document CHEMBL1140539, “Modification of cap group in delta-lactam-based histone deacetylase (HDAC) inhibitors” (Bioorg Med Chem Lett, 2007).

Tests used:
HCT-15 = experiment: Growth inhibition of human HCT15 cells by SRB assay; format: functional
PC-3 = experiment: Growth inhibition of human PC3 cells by SRB assay; format: functional
Histone deacetylase = experiment: Inhibition of HDAC in HeLa cell lysates; format: protein assay, Homo sapiens
MDA-MB-231 [1] = experiment: Growth inhibition of human MDA-MB-231 cells by SRB assay; format: functional
ACHN = experiment: Growth inhibition of human ACHN cells by SRB assay; format: functional
NUGC-3 = experiment: Growth inhibition of human NUGC3 cells by SRB assay; format: functional
MDA-MB-231 [2] = experiment: Antitumor activity against MDA-MB-231 cells xenografted BALB/c nude mouse at 30 mg/kg, ip for 15 days; format: functional, Homo sapiens; details: MDA-MB-231, ip, 360 h, route intraperitoneal
MDA-MB-231 [3] = experiment: Antitumor activity against MDA-MB-231 cells xenografted BALB/c nude mouse assessed as body weight at 30 mg/kg, ip for 15 days; format: functional, Homo sapiens; details: route intraperitoneal
In short: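 Nude mice carrying MDA-MB-231 human breast xenografts were dosed once daily by intraperitoneal injection at 30 mg/kg. Dosing began once tumours reached 50–60 mm³.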

[4] = molecular target: Histone deacetylase (Homo sapiens) (UniProt Q13547+O15379+Q9UBN7+Q92769+Q9UQL6+Q8WUI4+Q9BY41+Q96DB2+P56524+Q9UKV0+Q969S8); details: HeLa

Compound	GI50 (HCT-15) [nM]	GI50 (PC-3) [nM]	IC50 (Histone deacetylase) [nM]	GI50 (MDA-MB-231 [1]) [nM]	GI50 (ACHN) [nM]	IC50 [4] [nM]	GI50 (NUGC-3) [nM]	inhibition in vivo at 30 mg/kg (MDA-MB-231 [2]) [%]	Activity (MDA-MB-231 [3]) [%]
Cc1ccc(S(=O)(=O)Nc2ccc(CN3CCC=C(CCC(=O)NO)C3=O)cc2)cc1	> 10000	1800	590	560	370	–	–	–	–
COc1ccccc1CN1CCC=C(CCC(=O)NO)C1=O	> 10000	> 10000	860	> 10000	> 10000	–	–	–	–
Cc1ccccc1CN1CCC=C(CCC(=O)NO)C1=O	> 10000	> 10000	2970	4920	> 10000	–	–	–	–
O=C(CCC1=CCCN(Cc2ccc(NC(=O)c3ccccc3)cc2)C1=O)NO	> 10000	> 10000	510	6030	> 10000	–	> 10000	–	–
Cc1cccc(CN2CCC=C(CCC(=O)NO)C2=O)c1	> 10000	> 10000	1900	8120	4380	–	–	–	–
CC(=O)Nc1ccc(CN2CCC=C(CCC(=O)NO)C2=O)cc1	–	> 10000	820	–	–	–	–	–	–
O=C(CCC1=CCCN(Cc2ccc3ccccc3c2)C1=O)NO	–	–	–	–	–	> 10000	–	–	–
O=C(CCCCCCC(=O)Nc1ccccc1)NO [VORINOSTAT]	–	–	–	–	2220	–	–	–	100

Further lines, with some results ahead:

GI50 (HCT-15) [nM]	GI50 (PC-3) [nM]	IC50 (Histone deacetylase) [nM]	GI50 (MDA-MB-231 [1]) [nM]	GI50 (ACHN) [nM]	IC50 [4] [nM]	Compound	GI50 (NUGC-3) [nM]	inhibition in vivo at 30 mg/kg (MDA-MB-231 [2]) [%]	Activity (MDA-MB-231 [3]) [%]
6890	7080	440	3860	1670	–	COc1ccc(CN2CCC=C(CCC(=O)NO)C2=O)cc1	–	–	–
> 10000	3010	230	470	5210	–	O=C(CCC1=CCCN(Cc2ccc([N+](=O)[O-])cc2)C1=O)NO	1110	–	–
1720	3150	450	1630	2480	–	O=C(CCC1=CCCN(Cc2ccc(Br)cc2)C1=O)NO	–	–	–
8510	8100	2100	1430	5000	–	Cc1ccc(CN2CCC=C(CCC(=O)NO)C2=O)cc1	–	–	–
5430	2580	320	2530	6620	–	O=C(CCC1=CCCN(CCc2cccc3ccccc23)C1=O)NO	3260	–	–
1670	1690	110	1470	1820	–	O=C(CCC1=CCCN(CCCCc2cccc3ccccc23)C1=O)NO	2010	–	–
3190	3230	270	1040	2490	–	O=C(CCC1=CCCN(CCCc2ccc(-c3ccccc3)cc2)C1=O)NO	3700	–	–
9030	> 10000	1940	3920	7600	–	COc1cccc(CN2CCC=C(CCC(=O)NO)C2=O)c1	–	–	–
9960	–	560	–	–	–	O=C(CCC1=CCCN(Cc2ccc(F)cc2)C1=O)NO	–	–	–
1000	530	230	280	1180	–	O=C(CCC1=CCCN(CCc2ccc(-c3ccccc3)cc2)C1=O)NO	1650	–	–
4560	2950	200	1280	2670	–	O=C(CCC1=CCCN(CCCCc2ccc(-c3ccccc3)cc2)C1=O)NO	4200	–	–
1160	610	37	280	1180	–	O=C(CCC1=CCCN(CCc2ccc3ccccc3c2)C1=O)NO	370	51	94
530	300	30	560	460	–	O=C(CCC1=CCCN(CCCc2ccc3ccccc3c2)C1=O)NO	790	–	–
